In ChEMBL document CHEMBL5058577, “EUbOPEN Chemogenomics Library 2 (Multiplex)” (2022):

Test system: HEK-293T
Assay: Multiplex assay against HEK293T
Type: toxicity, cell-based
Details: human
Method in brief: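 Live cells were stained at seeding with Hoechst33342, BioTracker Green Microtubule Cytoskeleton Dye, MitoTracker Red and Annexin V Alexa Fluor 680. Following compound addition, they were imaged on a CQ1 microscope at 37°C and 5% CO2 and gated by CellPathfinder machine learning into Hoechst high-intensity objects or normal cells, with normal cells split into healthy, pyknosed or fragmented nuclei and pyknosed cells into mitotic or apoptotic. Tubulin, mitochondrial-mass and membrane-permeability phenotypes are per cents of healthy-nucleus cells.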

[1] = 12 h, 1 µM, compound concentration 1 uM, replicate 1
[2] = 12 h, 1 µM, compound concentration 1 uM, replicate 2
[3] = 12 h, 10 µM, compound concentration 10 uM, replicate 1
[4] = 12 h, 10 µM, compound concentration 10 uM, replicate 2
[5] = 24 h, 1 µM, compound concentration 1 uM, replicate 1
[6] = 24 h, 1 µM, compound concentration 1 uM, replicate 2
[7] = 24 h, 10 µM, compound concentration 10 uM, replicate 1
[8] = 24 h, 10 µM, compound concentration 10 uM, replicate 2
[9] = 48 h, 1 µM, compound concentration 1 uM, replicate 1
[10] = 48 h, 1 µM, compound concentration 1 uM, replicate 2
[11] = 48 h, 10 µM, compound concentration 10 uM, replicate 1
[12] = 48 h, 10 µM, compound concentration 10 uM, replicate 2

Structure (SMILES): Cl.N=C(N)NC(=O)Cc1c(Cl)cccc1Cl [GUANFACINE HYDROCHLORIDE]
- Population Apoptotic (%) [1]: 29%
- Population Fragmented Nuclei (%) [1]: 3%
- Population Healthy Nuclei (%) [1]: 84%
- Population Hoechst High Intensity Objects (%) [1]: 7%
- Population Membrane Permeable-Phenotype (%) [1]: 0%
- Population Mitochondria Different-Phenotype (%) [1]: 46%
- Population Mitotic Cells (%) [1]: 70%
- Population Normal (%) [1]: 92%
- Population Pyknosed Nuclei (%) [1]: 11%
- Population Tubulin-Different-Phenotype (%) [1]: 31%
- Total Cell Count [1]: 384
- Population Apoptotic (%) [2]: 47%
- Population Fragmented Nuclei (%) [2]: 5%
- Population Healthy Nuclei (%) [2]: 76%
- Population Hoechst High Intensity Objects (%) [2]: 12%
- Population Mitochondria Different-Phenotype (%) [2]: 67%
- Population Mitotic Cells (%) [2]: 52%
- Population Normal (%) [2]: 87%
- Population Pyknosed Nuclei (%) [2]: 17%
- Total Cell Count [2]: 289
- Population Apoptotic (%) [3]: 52%
- Population Fragmented Nuclei (%) [3]: 12%
- Population Healthy Nuclei (%) [3]: 67%
- Population Hoechst High Intensity Objects (%) [3]: 7%
- Population Membrane Permeable-Phenotype (%) [3]: 0%
- Population Mitochondria Different-Phenotype (%) [3]: 61%
- Population Mitotic Cells (%) [3]: 47%
- Population Normal (%) [3]: 92%
- Population Pyknosed Nuclei (%) [3]: 20%
- Population Tubulin-Different-Phenotype (%) [3]: 43%
- Total Cell Count [3]: 296
- Population Apoptotic (%) [4]: 34%
- Population Fragmented Nuclei (%) [4]: 8%
- Population Healthy Nuclei (%) [4]: 77%
- Population Hoechst High Intensity Objects (%) [4]: 10%
- Population Mitochondria Different-Phenotype (%) [4]: 69%
- Population Mitotic Cells (%) [4]: 65%
- Population Normal (%) [4]: 89%
- Population Pyknosed Nuclei (%) [4]: 14%
- Population Tubulin-Different-Phenotype (%) [4]: 38%
- Total Cell Count [4]: 365
- Population Apoptotic (%) [5]: 36%
- Population Fragmented Nuclei (%) [5]: 8%
- Population Healthy Nuclei (%) [5]: 80%
- Population Hoechst High Intensity Objects (%) [5]: 4%
- Population Membrane Permeable-Phenotype (%) [5]: 0%
- Population Mitochondria Different-Phenotype (%) [5]: 27%
- Population Mitotic Cells (%) [5]: 63%
- Population Normal (%) [5]: 95%
- Population Pyknosed Nuclei (%) [5]: 11%
- Population Tubulin-Different-Phenotype (%) [5]: 21%
- Total Cell Count [5]: 493
- Population Apoptotic (%) [6]: 50%
- Population Fragmented Nuclei (%) [6]: 4%
- Population Healthy Nuclei (%) [6]: 83%
- Population Hoechst High Intensity Objects (%) [6]: 10%
- Population Mitochondria Different-Phenotype (%) [6]: 42%
- Population Mitotic Cells (%) [6]: 50%
- Population Normal (%) [6]: 89%
- Population Tubulin-Different-Phenotype (%) [6]: 19%
- Total Cell Count [6]: 344
- Population Apoptotic (%) [7]: 46%
- Population Fragmented Nuclei (%) [7]: 11%
- Population Healthy Nuclei (%) [7]: 75%
- Population Hoechst High Intensity Objects (%) [7]: 7%
- Population Membrane Permeable-Phenotype (%) [7]: 0%
- Population Mitochondria Different-Phenotype (%) [7]: 48%
- Population Mitotic Cells (%) [7]: 53%
- Population Normal (%) [7]: 92%
- Population Pyknosed Nuclei (%) [7]: 12%
- Population Tubulin-Different-Phenotype (%) [7]: 39%
- Total Cell Count [7]: 343
- Population Apoptotic (%) [8]: 36%
- Population Fragmented Nuclei (%) [8]: 6%
- Population Healthy Nuclei (%) [8]: 83%
- Population Hoechst High Intensity Objects (%) [8]: 9%
- Population Mitochondria Different-Phenotype (%) [8]: 50%
- Population Mitotic Cells (%) [8]: 63%
- Population Normal (%) [8]: 90%
- Population Pyknosed Nuclei (%) [8]: 10%
- Population Tubulin-Different-Phenotype (%) [8]: 27%
- Total Cell Count [8]: 454
- Population Apoptotic (%) [9]: 15%
- Population Fragmented Nuclei (%) [9]: 15%
- Population Healthy Nuclei (%) [9]: 78%
- Population Hoechst High Intensity Objects (%) [9]: 2%
- Population Membrane Permeable-Phenotype (%) [9]: 1%
- Population Mitochondria Different-Phenotype (%) [9]: 22%
- Population Mitotic Cells (%) [9]: 84%
- Population Normal (%) [9]: 97%
- Population Pyknosed Nuclei (%) [9]: 6%
- Population Tubulin-Different-Phenotype (%) [9]: 21%
- Total Cell Count [9]: 680
- Population Apoptotic (%) [10]: 34%
- Population Fragmented Nuclei (%) [10]: 10%
- Population Healthy Nuclei (%) [10]: 79%
- Population Hoechst High Intensity Objects (%) [10]: 7%
- Population Membrane Permeable-Phenotype (%) [10]: 0%
- Population Mitochondria Different-Phenotype (%) [10]: 32%
- Population Mitotic Cells (%) [10]: 65%
- Population Normal (%) [10]: 92%
- Population Pyknosed Nuclei (%) [10]: 9%
- Population Tubulin-Different-Phenotype (%) [10]: 14%
- Total Cell Count [10]: 560
- Population Apoptotic (%) [11]: 47%
- Population Fragmented Nuclei (%) [11]: 17%
- Population Healthy Nuclei (%) [11]: 73%
- Population Hoechst High Intensity Objects (%) [11]: 6%
- Population Membrane Permeable-Phenotype (%) [11]: 0%
- Population Mitochondria Different-Phenotype (%) [11]: 31%
- Population Mitotic Cells (%) [11]: 52%
- Population Normal (%) [11]: 93%
- Population Pyknosed Nuclei (%) [11]: 9%
- Population Tubulin-Different-Phenotype (%) [11]: 14%
- Total Cell Count [11]: 421
- Population Apoptotic (%) [12]: 50%
- Population Fragmented Nuclei (%) [12]: 12%
- Population Healthy Nuclei (%) [12]: 80%
- Population Hoechst High Intensity Objects (%) [12]: 10%
- Population Mitochondria Different-Phenotype (%) [12]: 33%
- Population Mitotic Cells (%) [12]: 50%
- Population Normal (%) [12]: 89%
- Population Pyknosed Nuclei (%) [12]: 6%
- Population Tubulin-Different-Phenotype (%) [12]: 20%
- Total Cell Count [12]: 612
